Measurements published in ChEMBL document CHEMBL1125525, “5'-Azido-delta 8-THC: a novel photoaffinity label for the cannabinoid receptor” (1992).

Experiments:
Assay type in all cases: functional
Mus musculus [1] = organism: Mus musculus; assay: Percent inhibition measured in terms of the maximum possible effect (MPE)on latency by mouse tail-flick assay
Method in brief: (§1)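 Male ICR mice dosed intravenously; same animals scored for decreased locomotor activity (sedation), ring immobility (catalepsy), hypothermia and tail-flick antinociception. Dose-response data analysed by ANOVA; ED50 (mg/kg) with 95% confidence limits as potency, maximum effect as efficacy: percent inhibition of locomotion, change in °C for hypothermia, percent immobility for catalepsy, percent maximum possible effect on tail-flick latency.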

Mus musculus [2] = assay: Compound was evaluated by in vivo administration for its ability to produce hypothermia (change in temperature); method in brief: as §1
Mus musculus [3] = assay: Compound was evaluated by in vivo administration for Percent inhibition of locomotion in mice; method in brief: as §1
Mus musculus [4] = assay: Induction of ring immobility (catalepsy), measured by in vivo administration of drug in mouse; method in brief: as §1
Mus musculus [5] = assay: Compound was evaluated by in vivo administration for its ability to produce sedation; method in brief: as §1
Mus musculus [6] = organism: Mus musculus; assay: Antinociception measured in terms of the maximum possible effect (MPE)on latency by mouse tail-flick assay; method in brief: as §1
Mus musculus [7] = assay: Compound was evaluated by in vivo administration for percent inhibition of locomotion in mice; method in brief: as §1

SMILES	Inhibition (Mus musculus [1])	ED50 (Mus musculus [2])	Inhibition (Mus musculus [3])	ED50 (Mus musculus [4])	Immobility (Mus musculus [4])	ED50 (Mus musculus [5])	ED50 (Mus musculus [6])	Inhibition (Mus musculus [7])
CC1=CC[C@@H]2[C@@H](C1)c1c(O)cc(CCCCCN=[N+]=[N-])cc1OC2(C)C	100%	0.8 mg/kg	73%	0.8 mg/kg	57%	0.2 mg/kg	0.1 mg/kg	
CCCCCc1cc(O)c2c(c1)OC(C)(C)[C@@H]1CC=C(C)C[C@@H]21 [DELTA-8-TETRAHYDROCANNABINOL]	100%			5.2 mg/kg	58%	1.9 mg/kg	1.5 mg/kg	79%
